The record followed here is ChEMBL document CHEMBL1811771, “Synthesis and antimycobacterial activities of non-purine analogs of 6-aryl-9-benzylpurines: Imidazopyridines, pyrrolopyridines, benzimidazoles, and indoles” (Bioorg Med Chem, 2011).

Values after ≈ are worked out from the molar mass of the structure shown. Some results are limits rather than exact numbers.

Data set [1] concerns Mycobacterium tuberculosis. Briefly: Antimycobacterial activity against Mycobacterium tuberculosis H37Rv after 4 days by MABA assay. It counts as functional. Conditions: 96 h. In general terms: Alamar Blue is a resazurin reagent that responds to reducing activity.
The subject of data set [2] is Staphylococcus aureus. Briefly: Antimicrobial activity against Staphylococcus aureus ATCC 29213 by broth microdilution method. In kind it is functional. The method, boiled down: (§1)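 Broth microdilution in cation-adjusted Mueller-Hinton broth against the QC strain, following the standard method for inoculum preparation and incubation. Samples were serially diluted twofold from 16 to 0.125, in triplicate, with DMSO as solvent and diluent. A gentamicin accuracy control was made up in water and diluted in broth. MIC was the lowest concentration giving complete growth inhibition, read by eye.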
A general note: Broth dilution looks for growth in wells or tubes with falling amounts of substance.

The subject of data set [3] is Escherichia coli. Briefly: Antimicrobial activity against Escherichia coli ATCC 25922 by broth microdilution method. It counts as functional. The method, boiled down: as §1
Data set [4] concerns Mycobacterium tuberculosis. Briefly: Antimycobacterial activity against Mycobacterium tuberculosis H37Rv at 128 uM after 4 days by MABA assay. It counts as functional.
For data set [5], the system named is Mycobacterium tuberculosis. The data set is described as follows: Antimycobacterial activity against Mycobacterium tuberculosis H37Rv transfected with pFPCA-luxAB grown under anaerobic condition for 10 days followed by 24 hrs incubation under aerobic condition by LORA assay. It counts as functional.
Data set [6] has as its system Vero. The data set is described as follows: Cytotoxicity against african green monkey Vero cells. In kind it is ADME, cell-based. Particulars: Chlorocebus sabaeus.
Data set [7] has as its system Vero. The data set is described as follows: Cytotoxicity against african green monkey Vero cells at 128 uM. Conditions: chlorocebus sabaeus. In kind it is cell-based.
The nature of data set [8]: Selectivity index, ratio of EC50 for african green monkey VERO cells to MIC for Mycobacterium tuberculosis H37Rv. It counts as functional.
For data set [9], the system named is Mycobacterium tuberculosis. The data set is described as follows: Antimycobacterial activity against Mycobacterium tuberculosis H37Rv transfected with pFPCA-luxAB at 128 uM with pFPCA-luxAB grown under anaerobic condition for 10 days followed by 24 hrs incubation under aerobic condition by LORA assay. It counts as functional.
Data set [10] deals with Mycobacterium tuberculosis. The data set is described as follows: Antimycobacterial activity against Mycobacterium tuberculosis H37Rv at 21 uM after 4 days by MABA assay. In kind it is functional. Conditions: 96 h.

The MIC is the lowest concentration found to suppress growth. Consider `COc1ccc(Cn2cnc3c(-c4ccco4)nc(Cl)nc32)cc1`, for which, in data set [1], the lowest concentration to inhibit growth (MIC) was 0.36 µM (≈ 0.123 µg/mL).
`COc1ccc(Cn2ccc3c(-c4ccco4)ccnc32)cc1`: the values for the minimal inhibitory concentration (MIC) in data set [1], in data set [2] and in [3] were 44 µM (≈ 13.4 µg/mL), over 16 µg/mL and over 16 µg/mL, respectively.
With `COc1ccc(Cn2cnc3c(-c4ccco4)ncnc32)cc1`, the minimum inhibitory concentration (MIC) in [1] turned out to be 2.1 µM (≈ 0.643 µg/mL).
As for `COc1ccc(Cn2ccc3c(-c4ccco4)cc(Cl)nc32)cc1`, the MIC in data set [1] is over 128 µM; in [2], over 16 µg/mL; in data set [3] it was over 16 µg/mL. In data set [4], this molecule displayed an Activity of 86%.
As for `O=[N+]([O-])c1cn2c(n1)OC[C@@H](OCc1ccc(OC(F)(F)F)cc1)C2` [PRETOMANID], the minimum inhibitory concentration (MIC) in [1] came to 0.44 µM (≈ 0.158 µg/mL); in [5], 3.11 µM (≈ 1.12 µg/mL).
What is called IC50 is the concentration that gives 50% inhibition. As to `COc1ccc(Cn2cnc3c(-c4ccco4)nccc32)cc1`, the MIC is 0.84 µM (≈ 0.256 µg/mL) in data set [1], 80 µM (≈ 24.4 µg/mL) in [5], over 16 µg/mL in data set [2] and over 16 µg/mL in data set [3]. The same molecule returned a concentration for half-maximal inhibition (IC50) in data set [6] of over 128 µM. Further, the Activity in data set [7] is 0%. In data set [8], the “Selectivity Index” value was over 150.
`COc1ccc(Cn2ccc3c(-c4ccco4)nc(Cl)cc32)cc1`: the minimum inhibitory concentration (MIC) is 0.09 µM (≈ 0.0305 µg/mL) in data set [1], over 128 µM in [5], over 16 µg/mL in [2] and over 16 µg/mL in data set [3]. For the same molecule, the Activity in [9] stood at 53%. Moreover, in data set [6], the 50% inhibitory concentration (IC50) is 58 µM. The “Selectivity Index” value in data set [8] was found to be 644.
Take `COc1ccc(Cn2ccc3c(-c4ccco4)ncnc32)cc1`: in [1], the MIC came to 0.16 µM (≈ 0.0489 µg/mL).
With `COc1ccc(Cn2ccc3c(-c4ccco4)nccc32)cc1`, the minimal inhibitory concentration (MIC) was 1.4 µM (≈ 0.426 µg/mL) in data set [1], 28 µM (≈ 8.52 µg/mL) in [5], over 16 µg/mL in [2] and over 16 µg/mL in [3]. 12 µM corresponded to half-maximal inhibition in [6] (IC50). In addition, the “Selectivity Index” value in data set [8] is recorded as 8.6.
Usually inhibition stands for the percentage by which the read-out fell short of the control. In the case of `COc1ccc(Cn2ccc3c(-c4ccco4)cccc32)cc1`, the MIC in data set [1] is over 21 µM; in data set [2], over 16 µg/mL; in data set [3] it was over 16 µg/mL. Moreover, at 21 µM the inhibition in data set [10] was 0%.
Consider `NNC(=O)c1ccncc1` [ISONIAZID], for which the MIC in data set [1] was 0.28 µM (≈ 0.0384 µg/mL); in data set [5] it was over 128 µM.
For `COc1ccc(Cn2cnc3c(-c4ccco4)cc(Cl)nc32)cc1`, the minimal inhibitory concentration (MIC) in data set [1] was over 128 µM; in data set [2], over 16 µg/mL; in [3] it was over 16 µg/mL. Besides, the Activity in [4] is reported as 37%.
On to `COc1ccc(Cn2cnc3c(-c4ccco4)nc(Cl)cc32)cc1`, for which the minimum inhibitory concentration (MIC) in [1] is 0.16 µM (≈ 0.0544 µg/mL); in [5] it was 48 µM (≈ 16.3 µg/mL); in [2] it was over 16 µg/mL; in data set [3], over 16 µg/mL. This molecule also came in with a half-maximal inhibitory concentration (IC50) in data set [6] of over 128 µM. The Activity in data set [7] is 30%. Further, the “Selectivity Index” value in data set [8] was over 800.
In data set [1], `COc1ccc(Cn2ccc3c(-c4ccco4)nc(Cl)nc32)cc1` registered a minimal inhibitory concentration (MIC) of 0.08 µM (≈ 0.0272 µg/mL).
As to `CO[C@H]1/C=C/O[C@@]2(C)Oc3c(C)c(O)c4c(O)c(c(/C=N/N5CCN(C)CC5)c(O)c4c3C2=O)NC(=O)/C(C)=C\C=C\[C@H](C)[C@H](O)[C@@H](C)[C@@H](O)[C@@H](C)[C@H](OC(C)=O)[C@@H]1C` [RIFAMPIN], the MIC was determined as 0.09 µM (≈ 0.0741 µg/mL) in data set [1] and 0.97 µM (≈ 0.798 µg/mL) in data set [5].
On to `COc1ccc(Cn2cnc3c(-c4ccco4)ccnc32)cc1`, for which the MIC in data set [1] was 63 µM (≈ 19.2 µg/mL); in [2] it was over 16 µg/mL; in [3] it was over 16 µg/mL.
On to `COc1ccc(Cn2cnc3c(-c4ccco4)cccc32)cc1`, for which the minimal inhibitory concentration (MIC) was 29 µM (≈ 8.83 µg/mL) in data set [1], over 16 µg/mL in data set [2] and over 16 µg/mL in [3].
